Compound activity from PubChem.
HCT116 bCat-KO = beta-catenin-lacking colon tumor cell growth suppression; AID 818; HCT116 beta-catenin knockout viability, CellTiter-Glo, 60 h; hits give low values; 140,000 tested, 1.5% active; viability, % at 10 µM;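 active = viability at or under a set limit, the compound median less 4 SD, cut at about 6% in these data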;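 note: 0% = Hyamine 1622 control at 20 µM and 100% = untreated cell control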
HUVEC prolif 384 = inhibitors of human endothelial cell proliferation. HUVEC proliferation, CellTiter-Glo luminescence, 72 h; hits give low values. viability, % at 10 µM (by protocol). 86,000 tested, 1.1% active. AID 648;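 active = viability at or below 30%; inactive = viability above 30%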;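 note: 100% = median luminescence of DMSO-only cell control wells on each plate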
Fibroblast inh = blocks proliferation of human lung fibroblasts; viability, % at 10 µM; LL 47 human lung fibroblast viability, ATP luminescence; hits give low values; AID 719; 85,000 tested, 1.1% active;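 active = viability at or below 50% in the single dose screen; inactive = viability above 50%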;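 note: compound exposure lasted 72 h before the ATP readout; 100% = median luminescence of untreated cell-only wells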
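Assay system: human lung fibroblast line LL 47, low passage. Input: 1,150 fibroblasts seeded per well. Times: overnight cell rest, 72 h compound treatment at 37 °C. Evaluation: % viability of median cell-only signal. Technique: luminescent ATP detection, CellTiter-Glo. Control set: cell-only wells, no compound.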
H69AR inhibit = growth inhibitors of human H69AR lung tumor cells; AID 598; 85,000 tested, 6% active; viability, % at 10 µM; H69AR lung tumor viability, ATP luminescence, 72 h; hits give low values;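 active = viability at or below 40%; inactive = viability above 40%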;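 note: multidrug resistant small cell line overexpressing MRP-1 efflux transporter; 100% = mean luminescence of untreated control wells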
PTEN del growth = growth suppressors of cells with PTEN tumor suppressor deletion. HCT116 PTEN-null viability, CellTiter-Glo, 60 h; hits give low values. viability, % at 10 µM. 140,000 tested, 1.2% active;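 active = viability at or below a set limit, 4 SD under the median of all tested compounds, cut at about 3.7% in these data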;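 note: PTEN knockout HCT116 line with beta catenin targeted HCT116 as companion control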
Starred values were filed as active, the others as inactive; · = no result shown. Many of the other results were omitted from the sample, so hits are more common in it than they were.

SMILES	HCT116 bCat-KO	HUVEC prolif 384	Fibroblast inh	H69AR inhibit	PTEN del growth
Cc1cc(NCCC(C)C)n2nc(C)c(-c3ccccc3)c2n1	92	70	82	13*	78
O=C(NCc1ccco1)C1CCN(S(=O)(=O)Cc2ccccc2)CC1	0.7*	91	95	92	0.5*
CC(C)[C@H](NC(=O)c1cccc(S(=O)(=O)N2CCOCC2)c1)C(=O)Nc1nc2ccccc2s1	75	·	·	·	80
COc1ccccc1CNC(=O)C1CCN(Cc2nc(-c3ccc(Cl)cc3)oc2C)CC1	·	42	103	66	·
OCc1ccnc2c(O)cccc12	3.2*	·	·	·	2.9*
CCc1nnc(NC(=O)CSc2nc(C)c3c(c2C#N)CCCC3)s1	58	59	94	24*	39
O=c1cc(CN2CCN(c3ccc(F)cc3)CC2)c2cc3c(cc2o1)CCCC3	90	54	68	32*	87
O=C(Nc1ccccc1)Nc1nccs1	79	79	97	88	81
CNc1sc(C(=O)c2ccc(F)cc2)c(N)c1-c1nc2ccccc2s1	76	25*	57	5.7*	77
c1csc(CN2CCOCC2)c1	91	95	107	95	101
Cc1cc(N2CCCCC2)n2ncc(-c3ccc(Cl)cc3)c2n1	74	79	83	58	79
CCC(Sc1nc2n[nH]c(C)c2c(=N)n1-c1cc(Cl)ccc1C)C(=O)N1CCOCC1 (stereo not drawn)	80	85	83	16*	74
CCN(CC)S(=O)(=O)c1cccc(-c2nnc(SCCCC(=O)c3ccc(F)cc3)o2)c1	46	102	93	37*	72
CCCCCCc1cc2cc(C(=O)NC)c(=N)oc2cc1O	9	·	·	·	4
Cn1c(C(=O)Nc2ccc3c(c2)OCO3)cc2c(=O)n(C)c3ccccc3c21	81	72	57	31*	78
CCNc1nc(C)c2cc(Br)c(=O)n(CC)c2n1	61	38	37*	58	56
CC(=O)c1ccc(NC(=S)NC(=O)c2c(Cl)c(C)nn2C)cc1	99	·	·	·	100
COc1ccc(OC(C)C(=O)N2CCC(C)CC2)cc1 (stereo not drawn)	87	108	109	98	96
COC(=O)/C(=C/Nc1cccc2ccccc12)[N+](=O)[O-]	90	74	92	27*	87
O=C(COc1c(Br)cc(Br)c2cccnc12)N1CCc2ccccc2C1	86	93	97	53	93
CCOC(=O)N1CCC(NC(=O)C2CCC(CNS(=O)(=O)c3ccc(OC)cc3)CC2)CC1 (stereo not drawn)	92	73	·	6.0*	95
CCOc1ccc(C2Nc3cccc4cccc(c34)N2)cc1OC	54	77	93	91	63
O=C(/C=C\c1cn(-c2ccccc2)nc1-c1ccccc1)Nc1nccs1	1.6*	·	·	·	1.2*
O=C(Oc1cccc2ccccc12)c1ccco1	94	85	95	64	99
Cc1ccnc(NC(=O)CCCOc2cc(=O)n(C)c3ccccc23)c1	5.4*	·	·	·	2.9*
SMILES	HCT116 bCat-KO	HUVEC prolif 384	Fibroblast inh	H69AR inhibit	PTEN del growth
CCCOc1ccc2nc(NC(=O)OC)[nH]c2c1	10	33	49*	31*	14
Cc1c(C(=O)COC(C)(C)C)[nH]c2ccccc12	96	84	99	·	92
Cc1cccc(C)c1N(CC(O)Cn1c2ccccc2c2ccccc21)S(C)(=O)=O (stereo not drawn)	50	66	86	21*	44
Cc1ccc(S(=O)(=O)N2CCN(C(=O)c3cc(=O)[nH]c4ccccc34)CC2)c(C)c1	82	92	102	39*	79
COc1ccc(NC(=O)c2cc(-c3cc(C)cc(C)c3O)n[nH]2)cc1Cl	10	44	97	21*	4
COc1ccc(OC)c(/C(O)=C/C(=O)C(=O)Nc2cc(C)ccc2OC)c1	86	93	93	63	85
COc1ccc(C2c3c(oc4ccccc4c3=O)C(=O)N2c2ccccn2)cc1OC (stereo not drawn)	·	92	92	26*	·
Cc1ccc(/C=c2\s/c(=C(/C#N)C(=O)N3CCCC3)n(Cc3ccco3)c2=O)s1	54	59	97	37*	48
